Measured values taken from paper PMC9653025 (Drug Design, Development and Therapy, 2022).
Read-outs that look alike come from different tables or passages of the source.

Key:
[1] = system: COX-1/COX-2; conditions: cited from earlier work
[2] = format: in vivo, healthy Chinese subjects; conditions: single oral 100 mg imrecoxib, plasma
Procedure, shortened: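 Open-label parallel Phase I study in healthy Chinese adults aged 18–85 y, BMI 19–28 kg/m2, 1:1 sex. Single 100 mg tablet of test compound taken orally with 240 mL water after a 4 h fast. EDTA blood drawn predose and 0.5–72 h after dosing; plasma stored at −70°C. Parent compound plus hydroxyl and carboxyl metabolites measured by LC-MS/MS (C18, MRM, acetonitrile precipitation, internal standard). Non-compartmental analysis; group geometric mean ratios with 90% CI.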

[3] = Safety and tolerability; format: in vivo, healthy Chinese subjects
Procedure, shortened: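 Single 100 mg oral tablet given after fasting; subjects kept in a supervised Phase I ward until 72 h post-dose. Tolerability tracked through adverse-event monitoring, physical examinations, haematology, blood biochemistry, urinalysis and 12-lead ECG; clinical laboratory tests run in a CAP-accredited hospital laboratory. Elderly and non-elderly groups assessed in parallel.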

[4] = healthy subjects, single oral dose 30, 60, 90 and 200mg imrecoxib; cited from earlier work
[5] = Elderly Group (N=9), single oral 100 mg imrecoxib
[6] = Elderly Group (N=9), single oral 100 mg imrecoxib, subjects (%)
[7] = Non-Elderly Group (N=10), single oral 100 mg imrecoxib
[8] = Non-Elderly Group (N=10), single oral 100 mg imrecoxib, subjects (%)

CS(=O)(=O)c1ccc(C2=C(c3ccccc3)C(=O)OC2)cc1 [rofecoxib]
IC50COX-1/IC50COX-2 value [1]: above 213

CCCN1CC(c2ccc(S(C)(=O)=O)cc2)=C(c2ccc(C)cc2)C1=O [M0, imrecoxib]
Geometric Mean AUC0-∞ ([2]; Group A (N=10), non-elderly): 148 h*ng/m
Geometric Mean AUC0-∞ ([2]; Group B (N=9), elderly): 193 h*ng/m
Geometric Mean Ratio B/A of AUC0-t ([2]; elderly (B) / non-elderly (A)): 134%
Geometric Mean Ratio B/A of AUC0-∞ ([2]; elderly (B) / non-elderly (A)): 130%
Geometric Mean Ratio B/A of Cmax ([2]; elderly (B) / non-elderly (A)): 139%
All adverse events, Severity Grade I [3, 5]: 2
Aspartate transaminase increased, Severity Grade I [3, 5]: 1
Aspartate transaminase increased, Severity Grade II [3, 5]: 0
Aspartate transaminase increased, Severity Grade III [3, 5]: 0
Blood bilirubin increased, Severity Grade I [3, 5]: 1
Blood bilirubin increased, Severity Grade II [3, 5]: 0
Blood bilirubin increased, Severity Grade III [3, 5]: 0
Blood glucose increased, Severity Grade I [3, 5]: 0
Blood glucose increased, Severity Grade II [3, 5]: 0
Blood glucose increased, Severity Grade III [3, 5]: 0
White blood cell increased, Severity Grade I [3, 5]: 0
White blood cell increased, Severity Grade II [3, 5]: 0
White blood cell increased, Severity Grade III [3, 5]: 0
Acute upper respiratory infection, Incidence (%) [3, 6]: 0(0.0%)
All adverse events, Incidence (%) [3, 6]: 2(22.2%)
Aspartate transaminase increased, Incidence (%) [3, 6]: 1(11.1%)
Blood bilirubin increased, Incidence (%) [3, 6]: 1(11.1%)
Blood glucose increased, Incidence (%) [3, 6]: 0(0.0%)
Fibrinogen decreased, Incidence (%) [3, 6]: 0(0.0%)
White blood cell increased, Incidence (%) [3, 6]: 0(0.0%)
All adverse events, Severity Grade I [3, 7]: 2
Aspartate transaminase increased, Severity Grade I [3, 7]: 0
Aspartate transaminase increased, Severity Grade II [3, 7]: 0
Aspartate transaminase increased, Severity Grade III [3, 7]: 0
Blood bilirubin increased, Severity Grade I [3, 7]: 0
Blood bilirubin increased, Severity Grade II [3, 7]: 0
Blood bilirubin increased, Severity Grade III [3, 7]: 0
Blood glucose increased, Severity Grade I [3, 7]: 1
Blood glucose increased, Severity Grade II [3, 7]: 0
Blood glucose increased, Severity Grade III [3, 7]: 0
Fibrinogen decreased, Severity Grade I [3, 7]: 1
White blood cell increased, Severity Grade I [3, 7]: 1
White blood cell increased, Severity Grade II [3, 7]: 0
White blood cell increased, Severity Grade III [3, 7]: 0
Aspartate transaminase increased, Incidence (%) [3, 8]: 0(0.0%)
Blood bilirubin increased, Incidence (%) [3, 8]: 0(0.0%)
Severity of all the AEs ([3]; both groups, recovered without any medical intervention): mild
Gastrointestinal, cardiovascular or renal side effects observed ([3]; both groups, single oral 100 mg imrecoxib): No concomitant gastrointestinal, cardiovascular or renal side effects
AEs considered to be ADRs ([3]; elderly group): Increased aspartate transaminase and blood bilirubin
Tolerability ([3]; non-elderly and elderly healthy subjects, oral): well tolerated
AEs regarded as adverse drug reaction (ADR) ([3]; non-elderly group): increased blood glucose
IC50COX-1/IC50COX-2 value [1]: 6.39
IC50COX-1/IC50COX-2 value relative to celecoxib [1]: 77%
Dose dependence of pharmacokinetics [4]: linear dynamic characteristics
Tmax [4]: about 2 hours
